According to ChEMBL document CHEMBL1134783, “N-Arylsulfonylindole derivatives as serotonin 5-HT(6) receptor ligands” (J Med Chem, 2001):

Assays:
[1] = biological target: T1, 5-hydroxytryptamine receptor 1A (Homo sapiens, UniProt P08908); assay: Binding affinity against 5-hydroxytryptamine 1A receptor in HeLa cells was determined using [3H]5-HT; format: cell-based
T1 sequence (P08908 whole entry): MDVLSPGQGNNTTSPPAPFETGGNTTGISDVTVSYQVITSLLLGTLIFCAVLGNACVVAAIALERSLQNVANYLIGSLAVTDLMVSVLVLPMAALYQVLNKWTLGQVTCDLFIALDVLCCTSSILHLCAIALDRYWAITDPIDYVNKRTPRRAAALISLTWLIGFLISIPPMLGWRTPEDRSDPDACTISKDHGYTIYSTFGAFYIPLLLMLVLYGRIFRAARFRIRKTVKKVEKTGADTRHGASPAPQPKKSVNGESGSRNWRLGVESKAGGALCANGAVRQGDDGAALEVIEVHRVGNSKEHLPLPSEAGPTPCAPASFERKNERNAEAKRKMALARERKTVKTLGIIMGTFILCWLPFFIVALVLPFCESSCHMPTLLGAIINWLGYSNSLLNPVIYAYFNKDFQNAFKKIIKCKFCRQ

[2] = biological target: T2, 5-hydroxytryptamine receptor 6 (Homo sapiens, UniProt P50406); assay: Binding affinity as displacement of [3H]5-HT binding to 5-hydroxytryptamine 6 receptor in HeLa cells.; format: cell-based
T2 sequence (P50406 whole entry): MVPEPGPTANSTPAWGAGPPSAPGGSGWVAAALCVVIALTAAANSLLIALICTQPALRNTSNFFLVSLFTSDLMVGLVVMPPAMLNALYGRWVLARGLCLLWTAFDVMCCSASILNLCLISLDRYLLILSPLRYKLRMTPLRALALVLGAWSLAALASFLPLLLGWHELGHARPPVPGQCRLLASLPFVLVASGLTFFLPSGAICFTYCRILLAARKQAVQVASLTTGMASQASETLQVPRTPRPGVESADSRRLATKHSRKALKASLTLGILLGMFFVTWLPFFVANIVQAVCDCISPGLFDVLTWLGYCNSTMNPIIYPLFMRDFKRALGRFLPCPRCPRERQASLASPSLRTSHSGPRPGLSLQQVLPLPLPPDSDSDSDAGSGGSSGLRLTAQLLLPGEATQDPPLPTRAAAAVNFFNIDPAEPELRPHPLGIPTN
Outline: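 Human 5-HT6 stably expressed in HeLa cells; washed membranes in 50 mM Tris, 0.03% ascorbic acid, pH 7.6. Nonspecific binding defined with 10 µM 5-HT. Filtration and scintillation counting; one-site fit gave IC50, converted to Ki by Cheng-Prusoff. Geometric mean of ≥3 experiments, each in duplicate.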

D(3) dopamine receptor = D(3) dopamine receptor (Homo sapiens, UniProt P35462); assay: Binding affinity against dopamine receptor D3 in HEK 293 cells using [3H]spiperone radioligand; format: cell-based, HEK293
D(3) dopamine receptor, sequence (P35462 whole entry): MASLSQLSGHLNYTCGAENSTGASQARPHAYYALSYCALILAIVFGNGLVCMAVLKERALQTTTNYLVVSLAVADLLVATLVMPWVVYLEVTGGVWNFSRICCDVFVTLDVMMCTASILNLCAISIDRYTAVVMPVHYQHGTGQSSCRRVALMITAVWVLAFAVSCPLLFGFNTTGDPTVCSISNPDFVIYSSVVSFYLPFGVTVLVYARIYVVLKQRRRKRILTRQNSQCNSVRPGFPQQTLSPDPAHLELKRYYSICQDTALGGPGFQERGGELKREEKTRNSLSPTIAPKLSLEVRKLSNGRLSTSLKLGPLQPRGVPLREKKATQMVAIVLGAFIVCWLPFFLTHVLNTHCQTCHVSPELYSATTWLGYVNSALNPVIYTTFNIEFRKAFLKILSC

D(2) dopamine receptor = D(2) dopamine receptor (Homo sapiens, UniProt P14416); assay: Binding affinity against dopamine receptor D2 using [3H]spiperone radioligand in CHO cells; format: cell-based
D(2) dopamine receptor, sequence (P14416 whole entry): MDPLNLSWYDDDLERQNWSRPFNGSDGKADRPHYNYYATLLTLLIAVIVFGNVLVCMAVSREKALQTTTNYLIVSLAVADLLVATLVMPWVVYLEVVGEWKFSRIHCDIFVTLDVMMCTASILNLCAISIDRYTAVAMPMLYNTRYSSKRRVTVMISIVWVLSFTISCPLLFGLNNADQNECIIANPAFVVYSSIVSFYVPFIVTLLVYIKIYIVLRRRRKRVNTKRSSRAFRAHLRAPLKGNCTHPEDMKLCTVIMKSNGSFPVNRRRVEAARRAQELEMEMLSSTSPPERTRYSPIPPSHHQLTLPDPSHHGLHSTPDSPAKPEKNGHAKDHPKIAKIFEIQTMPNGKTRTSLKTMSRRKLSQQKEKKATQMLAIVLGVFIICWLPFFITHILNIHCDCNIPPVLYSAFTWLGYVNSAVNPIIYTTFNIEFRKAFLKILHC

[3] = biological target: T3, 5-hydroxytryptamine receptor 1F (Homo sapiens, UniProt P30939); assay: Binding affinity against 5-hydroxytryptamine 1F receptor in CHO cells using [3H]5-HT radioligand; format: cell-based
T3 sequence (P30939 whole entry): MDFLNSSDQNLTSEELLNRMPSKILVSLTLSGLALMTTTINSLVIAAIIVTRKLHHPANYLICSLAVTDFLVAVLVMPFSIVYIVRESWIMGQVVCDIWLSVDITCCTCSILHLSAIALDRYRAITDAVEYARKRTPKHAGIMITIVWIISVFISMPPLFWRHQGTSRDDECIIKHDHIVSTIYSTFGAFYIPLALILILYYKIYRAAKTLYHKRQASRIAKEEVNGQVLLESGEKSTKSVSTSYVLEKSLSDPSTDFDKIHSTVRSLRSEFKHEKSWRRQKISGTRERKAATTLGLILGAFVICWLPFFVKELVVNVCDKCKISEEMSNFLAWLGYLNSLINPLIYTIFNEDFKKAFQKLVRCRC

[4] = biological target: 5-hydroxytryptamine receptor 1D (Homo sapiens, UniProt P28221); assay: Binding affinity against 5-hydroxytryptamine 1D receptor in CHO cells using [3H]5-HT as radioligand; format: cell-based
5-hydroxytryptamine receptor 1D, sequence (P28221 whole entry): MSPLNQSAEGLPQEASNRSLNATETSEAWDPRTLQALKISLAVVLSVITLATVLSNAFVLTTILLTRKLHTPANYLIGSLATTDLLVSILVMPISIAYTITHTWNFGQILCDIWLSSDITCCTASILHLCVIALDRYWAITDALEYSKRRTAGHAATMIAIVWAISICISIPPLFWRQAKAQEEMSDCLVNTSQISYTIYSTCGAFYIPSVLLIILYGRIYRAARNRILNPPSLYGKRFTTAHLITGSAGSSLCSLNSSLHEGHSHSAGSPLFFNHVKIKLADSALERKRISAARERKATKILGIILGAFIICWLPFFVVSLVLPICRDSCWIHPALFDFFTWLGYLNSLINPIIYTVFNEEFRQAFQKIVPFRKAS

[5] = biological target: 5-hydroxytryptamine receptor 1B (Homo sapiens, UniProt P28222); assay: Binding affinity against 5-hydroxytryptamine 1B receptor in CHO cells using [3H]5-HT as radioligand; format: cell-based
5-hydroxytryptamine receptor 1B, sequence (P28222 whole entry): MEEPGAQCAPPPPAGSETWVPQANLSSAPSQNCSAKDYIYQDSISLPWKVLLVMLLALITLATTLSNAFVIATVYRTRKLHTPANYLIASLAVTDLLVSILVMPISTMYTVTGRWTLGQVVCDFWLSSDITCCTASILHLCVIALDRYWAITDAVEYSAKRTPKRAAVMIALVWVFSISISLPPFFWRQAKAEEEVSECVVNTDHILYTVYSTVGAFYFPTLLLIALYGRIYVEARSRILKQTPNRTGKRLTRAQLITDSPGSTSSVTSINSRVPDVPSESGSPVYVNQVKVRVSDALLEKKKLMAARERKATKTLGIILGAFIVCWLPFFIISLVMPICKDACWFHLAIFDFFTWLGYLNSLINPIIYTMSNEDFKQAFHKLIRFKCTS

[6] = biological target: 5-hydroxytryptamine receptor 7 (Homo sapiens, UniProt P34969); assay: Binding affinity for 5-hydroxytryptamine 7 receptor human cloned receptors in CHO cells using [3H]5-HT; format: cell-based
5-hydroxytryptamine receptor 7, sequence (P34969 whole entry): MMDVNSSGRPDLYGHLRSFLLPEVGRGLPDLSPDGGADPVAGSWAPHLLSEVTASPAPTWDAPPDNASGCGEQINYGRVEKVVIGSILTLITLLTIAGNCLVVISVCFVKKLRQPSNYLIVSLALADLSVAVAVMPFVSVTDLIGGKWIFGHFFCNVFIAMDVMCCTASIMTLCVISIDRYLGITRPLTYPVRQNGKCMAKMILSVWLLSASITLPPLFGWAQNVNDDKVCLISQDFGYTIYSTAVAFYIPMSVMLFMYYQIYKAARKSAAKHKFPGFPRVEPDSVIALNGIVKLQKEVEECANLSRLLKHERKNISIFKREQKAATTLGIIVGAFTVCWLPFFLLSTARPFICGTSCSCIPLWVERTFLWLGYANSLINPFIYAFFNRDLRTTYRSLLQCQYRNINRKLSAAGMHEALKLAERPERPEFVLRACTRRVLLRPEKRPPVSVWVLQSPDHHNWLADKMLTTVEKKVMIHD

D(4) dopamine receptor = biological target: T4, D(4) dopamine receptor (Homo sapiens, UniProt P21917); assay: Binding affinity against dopamine receptor D4 cloned in HEK 293 cells using [3H]spiperone radioligand; format: cell-based, HEK293
T4 sequence (P21917 whole entry): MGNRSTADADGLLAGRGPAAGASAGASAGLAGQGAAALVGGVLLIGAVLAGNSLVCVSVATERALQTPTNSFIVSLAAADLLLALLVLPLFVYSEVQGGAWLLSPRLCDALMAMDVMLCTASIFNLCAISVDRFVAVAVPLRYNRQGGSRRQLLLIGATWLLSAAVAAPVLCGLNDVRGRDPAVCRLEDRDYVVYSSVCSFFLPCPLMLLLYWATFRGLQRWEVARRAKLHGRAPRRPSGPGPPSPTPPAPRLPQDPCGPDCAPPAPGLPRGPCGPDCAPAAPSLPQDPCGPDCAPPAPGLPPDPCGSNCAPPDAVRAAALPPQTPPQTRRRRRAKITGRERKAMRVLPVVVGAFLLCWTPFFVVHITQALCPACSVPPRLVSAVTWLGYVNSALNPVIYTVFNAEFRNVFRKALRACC

[7] = biological target: 5-hydroxytryptamine receptor 2A (Rattus norvegicus, UniProt P14842); assay: Binding affinity for 5-hydroxytryptamine 2 receptor of rat cortical membrane using [3H]DOB radioligand
5-hydroxytryptamine receptor 2A, sequence (P14842 whole entry): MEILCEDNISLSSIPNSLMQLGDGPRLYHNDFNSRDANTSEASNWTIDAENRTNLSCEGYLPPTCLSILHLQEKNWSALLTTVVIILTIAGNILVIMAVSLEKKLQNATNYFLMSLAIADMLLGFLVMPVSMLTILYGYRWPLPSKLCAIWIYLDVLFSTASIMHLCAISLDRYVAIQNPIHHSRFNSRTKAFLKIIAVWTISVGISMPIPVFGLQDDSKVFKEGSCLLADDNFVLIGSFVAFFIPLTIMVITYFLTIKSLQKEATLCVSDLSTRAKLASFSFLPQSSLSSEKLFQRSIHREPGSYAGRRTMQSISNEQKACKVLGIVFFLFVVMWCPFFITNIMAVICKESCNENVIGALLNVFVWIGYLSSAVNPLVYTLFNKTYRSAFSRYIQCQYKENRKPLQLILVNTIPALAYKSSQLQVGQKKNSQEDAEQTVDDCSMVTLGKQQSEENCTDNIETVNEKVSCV

[8] = biological target: 5-hydroxytryptamine receptor 5A (Rattus norvegicus, UniProt P35364); assay: Binding affinity against 5-hydroxytryptamine 5A receptor in HEK 293 cells was determined using [3H]LSD as radioligand; format: cell-based, HEK293
5-hydroxytryptamine receptor 5A, sequence (P35364 whole entry): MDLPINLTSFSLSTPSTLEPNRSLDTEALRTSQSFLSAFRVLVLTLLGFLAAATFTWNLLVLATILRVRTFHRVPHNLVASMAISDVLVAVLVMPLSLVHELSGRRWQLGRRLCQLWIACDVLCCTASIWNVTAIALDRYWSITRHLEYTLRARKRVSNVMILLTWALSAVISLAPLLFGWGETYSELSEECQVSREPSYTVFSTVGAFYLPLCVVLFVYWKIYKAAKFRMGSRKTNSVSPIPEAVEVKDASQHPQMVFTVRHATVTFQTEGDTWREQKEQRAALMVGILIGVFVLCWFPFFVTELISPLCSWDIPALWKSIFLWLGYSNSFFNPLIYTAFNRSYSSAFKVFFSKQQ

[9] = biological target: T2, 5-hydroxytryptamine receptor 6; assay: Binding affinity as displacement of [3H]5-HT binding to 5-hydroxytryptamine 6 receptor in HeLa cells; format: cell-based
Outline: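 Membranes from HeLa cells stably expressing cloned human 5-HT6 receptor, in 50 mM Tris with 0.03% ascorbic acid, pH 7.6. […] Nonspecific binding defined by 10 µM 5-HT. Filtration, then scintillation counting. One-site fit gave IC50, converted to Ki by Cheng-Prusoff. Geometric mean of ≥3 independent duplicate runs.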

Question: Which Ki [1] does the source give for `CCOC(=O)c1[nH]c2ccccc2c1CCN(C)C` here?
Answer: 1800 nM

Question: What about the Ki [2] of the same molecule?
Answer: 20 nM

Question: What about the Ki (D(3) dopamine receptor) of the same molecule?
Answer: 110 nM

Question: What about the Ki (D(2) dopamine receptor) of the same molecule?
Answer: 59 nM

Question: What about the Ki [3] of the same molecule?
Answer: 2000 nM

Question: What about the Ki [4] of the same molecule?
Answer: 330 nM

Question: What about the Ki [5] of the same molecule?
Answer: 910 nM

Question: And the Ki [6]?
Answer: 510 nM

Question: And the Ki (D(4) dopamine receptor)?
Answer: 1600 nM

Question: What about the Ki [7] of the same molecule?
Answer: 130 nM

Question: With `COc1cccc(Cc2noc(-c3[nH]c4ccccc4c3CCN(C)C)n2)c1` as the molecule, how does the Ki [2] read?
Answer: 1.3 nM

Question: For `CO[C@H]1c2cccc3c2c(cn3S(=O)(=O)c2ccc(C)cc2)C[C@@H]1N(C)C`, which Ki [2] is on record?
Answer: 130 nM

Question: `COc1ccc2c(c1)c(CCN)cn2S(=O)(=O)c1ccccc1` was tested. Which Ki [2] did it give?
Answer: 40 nM

Question: How did the Ki [2] turn out when `COc1ccc2c(c1)c(CCN(C)C)cn2S(=O)(=O)c1cccs1` was run?
Answer: 8.3 nM

Question: How did the Ki [2] turn out when `COc1ccc2c(c1)c(CCN1CCOCC1)cn2S(=O)(=O)c1ccccc1` was run?
Answer: 1700 nM

Question: `CN(C)CCc1cn(S(=O)(=O)c2ccccc2)c2ccc(OCc3ccccc3)cc12` was tested. Which Ki [2] did it give?
Answer: 320 nM

Question: How did the Ki [2] turn out when `COc1ccc2[nH]c(C)c(CCN(C)C)c2c1` was run?
Answer: 89 nM

Question: `COc1ccc2c(c1)c(CCN(C)C)cn2S(=O)(=O)c1ccc(Cl)cc1` was tested. Which Ki [2] did it give?
Answer: 17 nM

Question: Which Ki [2] does the source give for `COc1ccc2c(c1)c(CCN(C)C)cn2S(=O)(=O)c1ccc2ccccc2c1` here?
Answer: 9.8 nM

Question: Which results are given for `COc1ccc2c(c1)c(CCN(C)C)cn2S(=O)(=O)c1ccccc1`?
Answer: Ki (D(3) dopamine receptor): 80 nM; Ki (D(2) dopamine receptor): 210 nM; Ki [3]: 2500 nM; Ki [4]: 720 nM; Ki [5]: 2200 nM; Ki [6]: 1900 nM; Ki (D(4) dopamine receptor): > 3200 nM; Ki [8]: > 5000 nM; Ki [7]: 65 nM

Question: `COc1ccc(S(=O)(=O)n2cc(CCN(C)C)c3cc(OC)ccc32)cc1` was tested. Which Ki [2] did it give?
Answer: 26 nM

Question: Which results are given for `CN(C)CCc1cccc2c1ccn2S(=O)(=O)c1ccccc1`?
Answer: Ki [1]: 170 nM; Ki [2]: 1.5 nM; Ki (D(3) dopamine receptor): 300 nM; Ki (D(2) dopamine receptor): 1600 nM; Ki [3]: 3.9 nM; Ki [4]: 9.3 nM; Ki [5]: 11 nM; Ki [6]: 460 nM; Ki (D(4) dopamine receptor): > 3200 nM; Ki [8]: 3400 nM; Ki [7]: 18 nM

Question: `CN(C)CCc1cn(S(=O)(=O)c2ccccc2)c2ccccc12` was tested. Which Ki [1] did it give?
Answer: 520 nM

Question: And the Ki [2]?
Answer: 2.9 nM

Question: What about the Ki (D(3) dopamine receptor) of the same molecule?
Answer: 23 nM

Question: And the Ki (D(2) dopamine receptor)?
Answer: 62 nM

Question: What about the Ki [3] of the same molecule?
Answer: 770 nM

Question: And the Ki [4]?
Answer: 510 nM

Question: What about the Ki [5] of the same molecule?
Answer: 2300 nM

Question: What about the Ki [6] of the same molecule?
Answer: 3700 nM

Question: And the Ki (D(4) dopamine receptor)?
Answer: > 3200 nM

Question: And the Ki [8]?
Answer: 4000 nM

Question: What about the Ki [7] of the same molecule?
Answer: 84 nM

Question: `CN(C)CCCc1cccc2c1ccn2S(=O)(=O)c1ccccc1` was tested. Which Ki [9] did it give?
Answer: 7.9 nM
